Data published in article PMC7607594 (BMJ Open Diabetes Research & Care, 2020).

How the values were obtained:
[1] = target: T1, GLP-1r (Sus scrofa, UniProt A0ACM8QMX0); test: GLP-1r PET imaging with compartmental kinetic analysis; type: in vivo, Yucatan mini-pigs; conditions: 2-tissue compartment model, mean±SEM
T1 sequence (A0ACM8QMX0 24-463): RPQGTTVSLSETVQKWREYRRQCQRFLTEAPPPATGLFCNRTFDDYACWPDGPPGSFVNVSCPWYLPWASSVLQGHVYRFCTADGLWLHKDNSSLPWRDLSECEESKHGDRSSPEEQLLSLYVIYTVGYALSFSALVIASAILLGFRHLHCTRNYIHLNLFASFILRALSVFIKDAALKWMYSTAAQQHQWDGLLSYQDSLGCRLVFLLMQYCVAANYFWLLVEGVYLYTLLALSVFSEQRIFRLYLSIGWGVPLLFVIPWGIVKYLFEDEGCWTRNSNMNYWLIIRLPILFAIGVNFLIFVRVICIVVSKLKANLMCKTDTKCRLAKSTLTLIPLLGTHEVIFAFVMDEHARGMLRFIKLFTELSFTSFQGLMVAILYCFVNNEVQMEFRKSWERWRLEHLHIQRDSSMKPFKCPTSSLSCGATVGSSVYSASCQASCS
Procedure, shortened: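 Adult Yucatan mini-pigs, lean or obese, anesthetized; a 68Ga-labeled GLP-1r agonist radiotracer at 0.2 MBq/kg was given IV over 30 s. A dynamic abdominal PET-CT scan ran for 60 min in 30 frames, either fasted or at euglycemic–hyperinsulinemic clamp plateau (insulin 120 mU kg−1 h−1, 20% glucose). Arterial input came from an external arteriovenous loop gamma detector. Vs came from a 2-tissue compartment fit. Mean±SEM, unpaired t-test.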

[2] = ^68Ga-DOTA PET imaging of visceral blood flow; type: in vivo, Yucatan mini-pigs; conditions: for K1 (unidirectional transfer rate from blood to tissue): 1-tissue compartment model, mean±SEM
Procedure, shortened: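 Visceral perfusion was measured in anesthetized lean and obese Yucatan mini-pigs during the same session, after GLP-1r imaging. 68Ga-DOTA at 1.2 MBq/kg was given IV over 10 s, followed by a dynamic PET of 10 min in 46 frames. Arterial input came from an arteriovenous loop. Images were partial-volume corrected. K1 came from a one-tissue compartment fit. Mean±SEM, unpaired t-test.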

Substance	GLP-1r binding potential (Vs, distribution volume of specific binding) ([1]; duodenum, lean, fasted) [mL/ccm]	GLP-1r binding potential (Vs, distribution volume of specific binding) ([1]; duodenum, lean, insulin (clamp plateau)) [mL/ccm]	GLP-1r binding potential (Vs, distribution volume of specific binding) ([1]; duodenum, obese, fasted) [mL/ccm]	GLP-1r binding potential (Vs, distribution volume of specific binding) ([1]; duodenum, obese, insulin (clamp plateau)) [mL/ccm]	GLP-1r binding potential (Vs, distribution volume of specific binding) ([1]; pancreas, obese, fasted) [mL/ccm]	GLP-1r binding potential (Vs, distribution volume of specific binding) ([1]; subcutaneous fat, lean, fasted) [mL/ccm]	GLP-1r binding potential (Vs, distribution volume of specific binding) ([1]; subcutaneous fat, obese, fasted) [mL/ccm]	GLP-1r binding potential (Vs, distribution volume of specific binding) ([1]; visceral fat, lean, fasted) [mL/ccm]	GLP-1r binding potential (Vs, distribution volume of specific binding) ([1]; visceral fat, obese, fasted) [mL/ccm]	K1 (unidirectional transfer rate from blood to tissue) ([2]; duodenum, lean) [mL ccm^−1 min^−1]	K1 (unidirectional transfer rate from blood to tissue) ([2]; pancreas, obese) [mL ccm^−1 min^−1]	reduction of K1 for the flow-coded images ([2]; pancreatic level, obese versus lean animals)	K1 (unidirectional transfer rate from blood to tissue) ([2]; subcutaneous fat, lean) [mL ccm^−1 min^−1]	K1 (unidirectional transfer rate from blood to tissue) ([2]; subcutaneous fat, obese) [mL ccm^−1 min^−1]	K1 (unidirectional transfer rate from blood to tissue) ([2]; visceral fat, lean) [mL ccm^−1 min^−1]	K1 (unidirectional transfer rate from blood to tissue) ([2]; visceral fat, obese) [mL ccm^−1 min^−1]
[^68Ga]Ga-DO3A-VS-Cys40-exendin-4	3.02±0.20	2.62±0.17	2.87±0.29	2.88±0.25	1.49±0.47	0.13±0.02	0.06±0.02	0.44±0.13	0.13±0.02	–	–	–	–	–	–	–
^68Ga-DOTA	–	–	–	–	–	–	–	–	–	0.14±0.02	0.14±0.05	about 90%	0.08±0.03	0.01±0.01	0.02±0.01	0.03±0.01
